Experimental data collected from several papers.
Each line is one published result; the experiments were not run side by side.
SETD7: Histone-lysine N-methyltransferase SETD7 (SETD7, Homo sapiens, UniProt Q8WTS6)
DRD5: D(1B) dopamine receptor (DRD5, Homo sapiens, UniProt P21918)
HSD11B1: 11-beta-hydroxysteroid dehydrogenase 1 (HSD11B1, Homo sapiens, UniProt P28845)
SLC10A2: Ileal sodium/bile acid cotransporter (SLC10A2, Homo sapiens, UniProt Q12908)
CNR2: Cannabinoid receptor 2 (CNR2, Homo sapiens, UniProt P34972)

For `O=C1C=C2CC3(O)COc4c(ccc(O)c4O)C3=C2C=C1O` (centres unmarked), the inhibition was 28% (SETD7; cell-free assay; 10 µM).
The inhibition of `CCN(CC)c1ccc(C2Nc3ccc(C(=O)c4ccccc4)cc3NC3=C2C(=O)CC(C)(C)C3)cc1` (centres unmarked) is reported as 37% (DRD5; ligand displacement, radioligand; 10 µM).
With `CN(C)CCCN1c2ccccc2Sc2ccc(Cl)cc21` the inhibition was under 40% (HSD11B1; enzyme activity, inhibitor; 20 µM, lysate).
With `CN(C)c1ccc2nc3ccc(=[N+](C)C)cc-3sc2c1` the inhibition was 35% (SETD7; cell-free assay; 10 µM).
`N#Cc1cc(Cn2c(N3CCCC3)nc3ccccc32)ccc1F` gave an inhibition of 48.7% (DRD5; ligand displacement; 10 µM).
The inhibition of `O=C(O)c1ncccc1O` is reported as about 50% (72 kDa type IV collagenase (MMP2, Homo sapiens, UniProt P08253); enzyme activity, inhibitor, fluorescence; 1 mM).
With `CN1CC(Oc2cnc(C#N)cc2-c2ccn3nc(NC(=O)C4CC4)cc3c2)C1` the inhibition was 1% (Cyclin-dependent kinase-like 3 (CDKL3, Homo sapiens, UniProt Q8IVW4); enzyme activity, inhibitor; 1 µM).
For `CCCN(CCC)S(=O)(=O)c1ccc(C(=O)O)cc1`, the inhibition was 47.4% (SLC10A2; transporter uptake, inhibitor, radiometric; 1 mM).
`CC(C)c1c(C(=O)Nc2ccccc2)c(-c2ccccc2)c(-c2ccc(F)cc2)n1CC[C@@H](O)C[C@@H](O)CC(=O)O` gave an inhibition of under 40% (HSD11B1; enzyme activity, inhibitor; 20 µM, lysate).
For `C=CCSCC1Nc2cc(Cl)c(S(N)(=O)=O)cc2S(=O)(=O)N1` (centres unmarked), the inhibition was 57.9% (SLC10A2; transporter uptake, inhibitor, radiometric; 1 mM).
With `O=C(O)CCCCCCCCCCCC[C@@H]1C=CCC1` the inhibition was -48% (SETD7; cell-free assay; 10 µM).
For `C[C@@H](O)[C@H]1C(=O)N2C(C(=O)O)=C(S[C@@H]3CN[C@H](C(=O)N(C)C)C3)[C@H](C)[C@H]12`, the inhibition was under 10% (SLC10A2; transporter uptake, inhibitor, radiometric; 1 mM).
For `Cc1cc(-c2ccc(/N=N/c3ccc4c(S(=O)(=O)O)cc(S(=O)(=O)O)c(N)c4c3O)c(C)c2)ccc1/N=N/c1ccc2c(S(=O)(=O)O)cc(S(=O)(=O)O)c(N)c2c1O`, the inhibition was 101% (SETD7; cell-free assay; 10 µM).
For `O=C(c1ccccc1)c1ccc2n1CCC2C(=O)O` (centres unmarked), the inhibition was under 10% (SLC10A2; transporter uptake, inhibitor, radiometric; 1 mM).
`C=CC1=C(C)c2cc3[nH]c(cc4nc(cc5[nH]c(cc1n2)c(C)c5CCC(=O)O)C(CCC(=O)O)=C4C)c(C)c3C=C` gave an inhibition of 34% (SETD7; cell-free assay; 10 µM).
For `CN(C)C1CCN(CC#Cc2nn(C3CCCC3)c3nc(NCc4ccccc4)ncc23)C1` (centres unmarked), the inhibition was 1% (Casein kinase I isoform alpha (CSNK1A1, Homo sapiens, UniProt P48729); enzyme activity, inhibitor, FRET; 10 µM).
The inhibition of `NS(=O)(=O)c1cc2c(cc1Cl)NC(C(Cl)Cl)NS2(=O)=O` (centres unmarked) is reported as 44.7% (SLC10A2; transporter uptake, inhibitor, radiometric; 1 mM).
For `O=C1C=CC(=O)c2c(O)cccc21`, the inhibition was 13% (SETD7; cell-free assay; 10 µM).
`O=C(c1ccc(Cl)cc1)N(Cc1ccccc1)C1CCCCC1` has an inhibition of 41.6% (CNR2; cell-free assay; 10 µM).
`O=C(O[C@@H]1Cc2c(O)cc(O)cc2O[C@@H]1c1cc(O)c(O)c(O)c1-c1c([C@H]2Oc3cc(O)cc(O)c3C[C@H]2O)cc(O)c(O)c1O)c1cc(O)c(O)c(O)c1` gave an inhibition of 53% (SETD7; cell-free assay; 10 µM).
`C=C(C)C(=O)Nc1cc(C(=O)O)cc(C(=O)O)c1` has an inhibition of 22% (Galanin receptor type 1 (GALR1, Homo sapiens, UniProt P47211); cell-free assay, radioligand; 10 µM).
`O=C(NC[C@H]1CN(c2ccc(N3CCOCC3=O)cc2)C(=O)O1)c1ccc(Cl)s1` gave an inhibition of 88.6% (Coagulation factor X (F10, Homo sapiens, UniProt P00742); enzyme activity, inhibitor, absorbance; 0.1 µM).
With `CCN(c1cc(C#CCN2CCOCC2)cc(C(=O)NCc2c(C)cc(C)[nH]c2=O)c1C)[C@H]1CC[C@H](N(C)CCOC)CC1` the inhibition was 6% (SETD7; enzyme activity, inhibitor; 1 µM).
For `NS(=O)(=O)c1cc2c(cc1C(F)(F)F)NC(Cc1ccccc1)NS2(=O)=O` (centres unmarked), the inhibition was 64.5% (SLC10A2; transporter uptake, inhibitor, radiometric; 1 mM).
With `CN1CCN(CCCOc2ccc(=O)n(-c3ccc(Cl)c(Cl)c3)n2)CC1` the inhibition was 27.4% (CNR2; ligand displacement; 1 µM).
For `COc1ccc2c(c1)c(CC(=O)O)c(C)n2C(=O)c1ccc(Cl)cc1`, the inhibition was 93.2% (SLC10A2; transporter uptake, inhibitor, radiometric; 1 mM).
`C=C(CC)C(=O)c1ccc(OCC(=O)O)c(Cl)c1Cl` gave an inhibition of under 40% (HSD11B1; enzyme activity, inhibitor; 20 µM, lysate).
With `COc1cc(NC(C)=O)c(Cl)cc1C(=O)Nc1nccs1` the inhibition was 25% (CNR2; cell-free assay; 10 µM).
For `CC(=O)N[C@H]1CSSC[C@@H](C(=O)N[C@H](Cc2c[nH]c3ccccc23)C(N)=O)NC(=O)[C@H](Cc2ccccc2)NC(=O)[C@H](CCCNC(=N)N)NC1=O`, the inhibition was 0% (Melanocortin receptor 5 (MC5R, Homo sapiens, UniProt P33032); ligand displacement, radioligand; 10 µM, 40 min).
`NS(=O)(=O)c1cc2c(cc1Cl)N=CNS2(=O)=O` has an inhibition of 25.3% (SLC10A2; transporter uptake, inhibitor, radiometric; 1 mM).
For `Cc1ccc(Nc2nccc(N(C)c3ccc4c(C)n(C)nc4c3)n2)cc1S(N)(=O)=O`, the inhibition was -6% (G protein-coupled receptor kinase 5 (GRK5, Homo sapiens, UniProt P34947); enzyme activity, inhibitor; 0.3 µM).
For `Cc1cc(O)c(C=O)c2c1C(=O)Oc1c(C)c(O)c3c(c1O2)C(O)OC3=O` (centres unmarked), the inhibition was 0% (SETD7; cell-free assay; 10 µM).
